Bioassay records deposited in PubChem by several laboratories.
Most compounds without a hit are left out; they make up all but 6.4% or so of the library.
CHOP inhibitor – inhibitors of CHOP promoter induction, primary screen, cell-based, unfolded protein response, luciferase reporter | CHO-K1 CHOP-promoter luciferase, tunicamycin-induced, 15-18 h | inhibition, % at 10 µM | hit rate 3.8% among 220,000 | AID 2732, 2010;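 active means compounds that reduced the stress-induced luciferase reporter signal by more than about 70% of percent inhibition, limit read from the data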;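 further: 0% = tunicamycin plus vehicle and 100% = wells without tunicamycin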
EBV gp42 block – Epstein-Barr virus gp42 inhibitors, primary screen, biochemical, uHTS, fluorescence polarization; Fluorescence polarization binding assay, mP read-out; inhibition, % (tested at 21.74 µM); AID 1085, 2008; hit rate 0.42% among 220,000; in the data active means inhibition above about 50%
Target sequence (Q1HVG2 whole entry, looked up): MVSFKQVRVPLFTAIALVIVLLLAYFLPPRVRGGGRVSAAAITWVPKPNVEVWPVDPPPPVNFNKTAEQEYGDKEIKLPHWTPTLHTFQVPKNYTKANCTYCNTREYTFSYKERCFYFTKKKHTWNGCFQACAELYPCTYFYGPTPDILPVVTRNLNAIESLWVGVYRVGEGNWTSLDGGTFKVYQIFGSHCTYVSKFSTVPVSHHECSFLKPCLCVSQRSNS
TbMetRS inhib – T. brucei MetRS inhibitors, primary screen, biochemical, luminescence; methionyl-tRNA synthetase (Trypanosoma brucei brucei); purified T. brucei MetRS, ATP depletion, Kinase-Glo luminescence; inhibition, % at 11.9 µM; hit rate 0.4% among 360,000;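 active means inhibition above a per-plate cutoff of the control wells' mean inhibition plus 3 SD, cut at about 5.5% in these data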;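 further: 0% = DMSO wells median and 100% = median of wells with control inhibitor compound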
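Dosing: 11.9 µM compound single dose, 0.9% DMSO; Assay system: purified T. brucei MetRS enzyme; Measured by: Kinase-Glo luciferase luminescence reporting remaining unconsumed ATP; Schedule: 15 min plus 2 h at 25 °C.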
WT yeast gro inh – growth inhibition of WT strain, primary screen, mitochondrial fusion inhibitor project, WT and mutant strains, chemical genetic | AID 1362, 2008 | hit rate 2.1% among 190,000 | inhibition, % at 10 µM | mitochondrial fusion phenotypic screen; in the data active means inhibition above about 58%; tested in S. cerevisiae
NR3A LBD binder – binders of NR3A ligand-binding domain, primary screen, biophysical, differential scanning fluorimetry, uHTS; Tm shift relative to glycine control, % at 25 µM; NR3A LBD differential scanning fluorimetry, Tm shift; 0% = protein alone, 100% = glycine-bound protein; Glutamate receptor ionotropic, NMDA 3A (GRIN3A) ligand-binding domain; AID 1259313, 2017; hit rate 2.5% among 340,000;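 active means melting temperature shift of at least 10% of the positive control shift, at one fixed dose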
MPTP inh – mitochondrial permeability transition pore inhibitors, primary screen, biochemical, isolated mouse mitochondria, absorbance; inhibition, % at 10 µM; Ca2+ swelling absorbance, 30 min; hit rate 1.4% among 360,000;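 active means inhibition of 50% or more, scaled per plate between neutral and stimulator controls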;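 further: 0% = DMSO wells given calcium and 100% = 1 mM EGTA wells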
TbMetRS confirm – T. brucei MetRS inhibitors, confirmation, biochemical, luminescence; shares compounds with TbMetRS inhib; T. brucei MetRS enzyme, luminescence (ATP depletion); inhibition, % at 11.9 µM; hit rate 93% among 1,400; AID 624412, 2012; in the data active means inhibition above about 7%
Jurkat cytotox – Jurkat T cell cytotoxicity, cytotoxicity control for T. brucei MetRS inhibitor project, luminescence, high throughput. Jurkat cells viability, ATP luminescence. inhibition, % at 8.3 µM. shares compounds with TbMetRS inhib. AID 624413, 2012. hit rate 12% among 1,400; in the data active means inhibition above about 15%;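 further: 0% = vehicle and 100% = reference inhibitor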
TbMetRS FP orth – T. brucei MetRS inhibitors, orthogonal assay for T. brucei MetRS inhibitor project, biochemical, fluorescence polarization. shares compounds with TbMetRS inhib. purified T. brucei MetRS. inhibition, % at 11.9 µM. hit rate 44% among 1,400. AID 651607, 2012; in the data active means inhibition above about 17%;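 further: 0% = vehicle wells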
Numbers without * were called inactive.

For Cc1cccc(C)c1Nc1nnc(SCC(=O)c2ccc(Br)s2)s1 the results were CHOP inhibitor 13, EBV gp42 block -17, TbMetRS inhib -1, WT yeast gro inh 54, NR3A LBD binder -6 and MPTP inh 2.
For CC1(C)N([O-])C(c2cccs2)=C[N+]1=O the results were CHOP inhibitor 8, EBV gp42 block -3, TbMetRS inhib -1, WT yeast gro inh 9, NR3A LBD binder -2 and MPTP inh 0.
For COc1ccc(NC(=O)CC2C(=O)N(C)C(=S)N2CCc2ccccc2)cc1 (stereo not drawn) the results were CHOP inhibitor -1, EBV gp42 block 1, TbMetRS inhib 50*, WT yeast gro inh 11, NR3A LBD binder -21, MPTP inh 2, TbMetRS confirm 49*, Jurkat cytotox 5 and TbMetRS FP orth 25*.
CCCn1cnc2cc(NCc3cccc(OC)c3O)ccc21 was read as CHOP inhibitor -8, EBV gp42 block -11, TbMetRS inhib 8.4*, WT yeast gro inh 17, NR3A LBD binder 1, MPTP inh 3, TbMetRS confirm 15*, Jurkat cytotox 0 and TbMetRS FP orth 3.
Cc1nn(-c2ccccc2)c(C)c1/C=N/Nc1nc2ccccc2[nH]1 was read as CHOP inhibitor -10, EBV gp42 block 6, TbMetRS inhib 8.0*, WT yeast gro inh 32, NR3A LBD binder -8, MPTP inh 1, TbMetRS confirm 14*, Jurkat cytotox 9 and TbMetRS FP orth 13.
`CN(c1cccc(Cl)c1)S(=O)(=O)c1cccc(C(=O)Nc2nc3ccccc3[nH]2)c1` gave CHOP inhibitor -26, EBV gp42 block -12, TbMetRS inhib 33*, WT yeast gro inh 39, NR3A LBD binder -1, MPTP inh 2, TbMetRS confirm 44*, Jurkat cytotox 68* and TbMetRS FP orth 22*.
O=C(O)c1cc(S(=O)(=O)Nc2ccccc2C(=O)O)ccc1O was read as CHOP inhibitor -10, EBV gp42 block -16, TbMetRS inhib -1, WT yeast gro inh 0, NR3A LBD binder -8 and MPTP inh 0.
Screening O=C(CC1Nc2ccccc2NC1=O)Nc1ccc2c(c1)OCO2 (stereo not drawn) returned CHOP inhibitor 12, EBV gp42 block 12, TbMetRS inhib 0, WT yeast gro inh 8, NR3A LBD binder -10 and MPTP inh 2.
CN(CC(=O)Nc1cccc(F)c1)C(=O)c1cc(S(=O)(=O)N(C)C)ccc1N1CCCC1 was read as TbMetRS inhib 10*, NR3A LBD binder 0, MPTP inh 0, TbMetRS confirm 27*, Jurkat cytotox 3 and TbMetRS FP orth 10.
For Cc1noc(NS(=O)(=O)c2ccc(NC(=O)CCCOc3ccc(Cl)cc3Cl)cc2)c1C the results were CHOP inhibitor 4, EBV gp42 block -13, TbMetRS inhib 7.6*, WT yeast gro inh -16, NR3A LBD binder 10, MPTP inh 9, TbMetRS confirm 14*, Jurkat cytotox 3 and TbMetRS FP orth 13.
Screening O=C(Nc1ccc2c(c1)C(=O)N(C1CCCCC1)C2=O)C1CCCO1 (stereo not drawn) returned CHOP inhibitor -14, EBV gp42 block -7, TbMetRS inhib -1, WT yeast gro inh -5, NR3A LBD binder 0 and MPTP inh 4.
`CC(C)(C)OC(=O)N(CCc1ccccc1)Cc1ccccc1OCc1cccc(NC(=O)C2CCC2)c1` gave TbMetRS inhib 0, NR3A LBD binder -8 and MPTP inh -1.
Cc1scc(C(=O)N2CCN(S(C)(=O)=O)CC2)c1-c1ccccc1 was read as CHOP inhibitor 4, EBV gp42 block -1, TbMetRS inhib 24*, WT yeast gro inh 14, NR3A LBD binder -1, MPTP inh -1, TbMetRS confirm 4, Jurkat cytotox 2 and TbMetRS FP orth -3.
Cc1ccc(NC(=O)COC(=O)c2ccccc2Cl)cc1S(=O)(=O)N(C)C was read as CHOP inhibitor -1, EBV gp42 block -4, TbMetRS inhib 0, WT yeast gro inh 16, NR3A LBD binder -6 and MPTP inh -1.
`COc1cccc(NC(=S)Nc2ccc(F)cc2)c1` gave TbMetRS inhib -1, NR3A LBD binder -15 and MPTP inh 1.
